PubChem BioAssay
Records with an inconclusive call do not appear.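 How the source made its calls, unless noted: active means viability increase at or above a cutoff of the median across tested compounds plus 3 SD (cut at about 8.5% in these data, passing the limit was not always enough); inconclusive means some gains above the cutoff, reason not given; inactive means the rest.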

Assays:
[1] = OD615 S. cerevisiae growth inhibition, permissive medium, pilot counter-assay, permissive growth control for S. cerevisiae lifespan shortening project (AID 705;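 active means growth inhibition above 25% in both replicates, a cutoff set 3 SD above the mean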); conditions: OD615, 24 h, at 10 µM, stronger effect = higher value
In short: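 System: Engineered DeaD yeast | Buffer or medium: SC raffinose/galactose permissive medium | Incubation: Cells pre-grown 4 h, then 24 h compound exposure, 30 °C humidified | Measured by: Absorbance (optical density) at 615 nm | Read-out: Reduction in yeast growth (OD615)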

[2] = Restrictive medium S. cerevisiae growth inhibition, OD615, pilot screen of yeast lifespan reduction project, restrictive growth control (AID 706;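 active means growth inhibition above a set limit, 3 SD over mean compound inhibition, in both replicates, cut at about 43% in these data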;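 further: modified DeaD lifespan yeast strain shifted to restrictive glucose medium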); conditions: OD615, 48 h, at 10 µM, stronger effect = higher value
In short: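 Material: modified S. cerevisiae; Medium: glucose-based CSMM-D restrictive medium; Compound dosing: one concentration, 10 µM final, 0.25% DMSO; Incubation: 48 h compound exposure at 30 °C; Measured by: OD615.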

[3] = viability gain of MRP-1-high H69AR cells under doxorubicin, pilot screen, MRP-1 activator project, CellTiter-Glo, duplicate (AID 807); conditions: H69AR viability with doxorubicin, CellTiter-Glo luminescence; at 10 µM; stronger effect = higher value;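 further: compound pretreatment 18-22 h then 72 h combined with doxorubicin; 0% = doxorubicin alone and 100% = vehicle without doxorubicin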
[4] = growth suppression of beta-catenin knockout HCT116, pilot screen, human colon tumor cells (AID 823;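 active means cell viability at or below a set limit in both duplicate runs, the limit being the all-compound median minus 4 SD, cut at about 23% in these data, passing the limit was not always enough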;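 further: 0% = wells killed by 20 µM Hyamine and 100% = untreated DMSO cell wells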); conditions: CellTiter-Glo, 60 h, at 10 µM, stronger effect = lower value
[5] = growth suppression of PTEN-deleted HCT116, pilot screen, cell-based, HCT116 clonal line, CellTiter-Glo (AID 824;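 active means viability at or below 27.92% in each of two runs, the all-compound median minus 4 SD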;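 further: 0% = 20 µM Hyamine control and 100% = vehicle cell control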); conditions: 60 h, at 10 µM, stronger effect = lower value
[6] = inhibitors of the yeast RAM network, pilot screen, dse1pr::URA3 reporter, 5-FOA selection (AID 869;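 active means inhibition over a set limit, the all-compound mean plus 3 SD, in both replicate runs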;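 further: 0% = DMSO wells with no growth and 100% = 10 µM 1-NA-PP1 with full growth; RAM network block rescues cells from 5-FOA so hits raise OD615 growth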); conditions: S. cerevisiae dse1pr::URA3 5-FOA growth, OD615, 2 d; at 10 µM; stronger effect = higher value; strain carries analog-sensitive mutant Cbk1 kinase
[7] = RAM signaling pathway blockade in yeast – S. cerevisiae, Pdr1DBD-CYC8 efflux-inhibited sensitized strain, primary screen (AID 1298;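 active means RAM network inhibition above 8.4% in each of two replicates, 3 SD over the compound average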;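 further: 0% = DMSO untreated cells without growth and 100% = 10 µM 1-NA-PP1 full growth; higher means more yeast growth rescued from 5-FOA killing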); conditions: S. cerevisiae cbk1-as DSE1-URA3 strain, 5-FOA growth OD615, 2 d; at 50 µM; stronger effect = higher value

CCC(=O)Nc1nc2c(OC)ccc(C)c2s1
inactive: growth inhibition [1] -17.7% | growth inhibition [2] -14.1% | viability increase [3] -5.96% | viability [4] 96.4% | viability [5] 92.2% | inhibition [6] 0.225% | RAM network inhibition [7] 1.37%

O=C1OC(Nc2nc3ccccc3s2)c2ccccc21 (configuration not stated)
inactive: growth inhibition [1] -2.46% | growth inhibition [2] 6.6% | viability increase [3] 0.26% | viability [4] 101% | viability [5] 101% | inhibition [6] 0.67% | RAM network inhibition [7] 0.48%

COc1ccc(NC(=O)c2c(NC(=O)CNCc3ccco3)sc3c2CCC3)c(OC)c1
inactive: growth inhibition [1] -3.54% | growth inhibition [2] -19% | viability increase [3] -1.44% | viability [4] 88.7% | viability [5] 79.2% | inhibition [6] 1.43% | RAM network inhibition [7] 5.28%

Cc1cc(C)nc(NS(=O)(=O)c2ccc(NC(=O)c3ccc4c(c3)OCO4)cc2)n1
inactive: growth inhibition [1] -6.52% | growth inhibition [2] -0.9% | viability increase [3] 5.22% | viability [4] 100% | viability [5] 95.9% | inhibition [6] 1.28% | RAM network inhibition [7] -0.21%

CCOC(=O)N1CCN(C(=O)Cn2c(=O)sc3ccccc32)CC1
inactive: growth inhibition [1] -1.79% | growth inhibition [2] -7.62% | viability increase [3] -0.84% | viability [4] 100% | viability [5] 97.6% | inhibition [6] 1.68% | RAM network inhibition [7] 5.71%

O=C(CCS(=O)(=O)c1cccc2nonc12)NC1CCCCCC1
inactive: growth inhibition [1] -7.86% | growth inhibition [2] -9.46% | viability increase [3] -4.43% | viability [4] 86.7% | viability [5] 84.5% | inhibition [6] 0.855% | RAM network inhibition [7] 0.93%

CCCCN(C)C(=O)c1c[nH]c2ccc(S(=O)(=O)N3CCOCC3)cc2c1=O
inactive: growth inhibition [1] -5.67% | growth inhibition [2] -15.5% | viability increase [3] 0.64% | viability [4] 109% | viability [5] 98.8% | inhibition [6] 2.05% | RAM network inhibition [7] 5.01%

C=CCn1c(=N)n(CC(O)COc2ccccc2OC)c2ccccc21 (configuration not stated)
inactive: growth inhibition [1] -4.97% | growth inhibition [2] 0.15% | viability increase [3] -4.19% | viability [4] 73.9% | viability [5] 77.4% | inhibition [6] 1.92% | RAM network inhibition [7] 1.07%

COc1ccc(C(=O)Nc2c(N)nc(SCC(=O)N3CCCCCC3)[nH]c2=O)cc1OC
inactive: growth inhibition [1] -2.35% | growth inhibition [2] -3.33% | viability increase [3] -0.26% | viability [4] 96.8% | viability [5] 102% | inhibition [6] 1.97% | RAM network inhibition [7] 5.94%

O=C(Cn1nnc(-c2ccccc2F)n1)NCCc1ccccc1
inactive: growth inhibition [1] -13.3% | growth inhibition [2] -7.54% | viability increase [3] -0.89% | viability [4] 97.4% | viability [5] 94% | inhibition [6] 1.33% | RAM network inhibition [7] 0.36%

Cc1cccc(CC(=O)Nc2cc(=O)n(C)c(=O)n2C)c1
inactive: growth inhibition [1] -3.74% | growth inhibition [2] -4.44% | viability increase [3] -1.1% | viability [4] 100% | viability [5] 97.4% | inhibition [6] 1.84% | RAM network inhibition [7] 0.48%

CCOc1ccc(N(CC(=O)OC)S(=O)(=O)c2c(C)noc2C)cc1
inactive: growth inhibition [1] 3.84% | growth inhibition [2] -0.545% | viability increase [3] -1.21% | viability [4] 87.4% | viability [5] 95.1% | inhibition [6] -0.69% | RAM network inhibition [7] -0.31%

O=C1c2oc3ccc(F)cc3c(=O)c2C(c2ccc(F)cc2)N1CCCN1CCOCC1 (configuration not stated)
inactive: growth inhibition [1] -1.14% | growth inhibition [2] 6.59% | viability increase [3] 0.11% | viability [4] 106% | viability [5] 97.5% | inhibition [6] 1.92% | RAM network inhibition [7] -0.47%

O=C(NC1CCCCCCC1)c1c(O)c2ccccc2[nH]c1=O
inactive: growth inhibition [1] -3.12% | growth inhibition [2] 8.01% | viability increase [3] -4.23% | viability [4] 91.6% | viability [5] 92.5% | inhibition [6] 2.4% | RAM network inhibition [7] -0.37%

CS(=O)(=O)N(CC(=O)NCc1ccco1)c1ccc(Cl)c(C(F)(F)F)c1
inactive: growth inhibition [1] -19% | growth inhibition [2] -22.3% | viability increase [3] -3.58% | viability [4] 92.8% | viability [5] 88.2% | inhibition [6] 0.705% | RAM network inhibition [7] 7.07%

COC(=O)c1c(NC(=O)CCN2CCOCC2)sc2c1CCCC2
inactive: growth inhibition [1] -1.47% | growth inhibition [2] -2.81% | viability increase [3] -6.91% | viability [4] 88.4% | viability [5] 89.7% | inhibition [6] 0.935% | RAM network inhibition [7] 4.32%

CCN(CCCNC(=O)CN1C(=O)COc2ccccc21)c1ccccc1
inactive: growth inhibition [1] 0.42% | growth inhibition [2] -11.2% | viability increase [3] 1.23% | viability [4] 95.9% | viability [5] 88.3% | inhibition [6] 1.61% | RAM network inhibition [7] 3.49%

CCCCCSc1nc2c(c(=O)[nH]c(=O)n2C)n1C
inactive: growth inhibition [1] -12.6% | growth inhibition [2] -5.52% | viability increase [3] -2.27% | viability [4] 90.3% | viability [5] 79.6% | inhibition [6] 2.1% | RAM network inhibition [7] 0.68%

CSc1nc2sc3c(c2c(=O)n1C)CCCC3
inactive: growth inhibition [1] 7.93% | growth inhibition [2] 8.89% | viability increase [3] -0.98% | viability [4] 99.9% | viability [5] 94.7% | inhibition [6] 0.695% | RAM network inhibition [7] 3.94%

COc1ccc2c(c1)CCc1c(C(=O)NCc3ccc(F)cc3)noc1-2
inactive: growth inhibition [1] -8.49% | growth inhibition [2] -0.25% | viability increase [3] 1.03% | viability [4] 100% | viability [5] 103% | inhibition [6] 1.86% | RAM network inhibition [7] 4.87%

COc1ccc(C2(O)CCN(C(=O)Cc3cccnc3)CC2)cc1
inactive: growth inhibition [1] -20.4% | growth inhibition [2] -12% | viability increase [3] 1.04% | viability [4] 99.3% | viability [5] 94.7% | inhibition [6] 1.03% | RAM network inhibition [7] 1.03%

CCOC(=O)N1CCC(N2C(=O)c3cc(C(=O)NC4CCCCC4)ccc3C2O)CC1 (configuration not stated)
inactive: growth inhibition [1] -2.13% | growth inhibition [2] -0.895% | viability increase [3] -3.03% | viability [4] 94.5% | viability [5] 88.1% | inhibition [6] 0.045% | RAM network inhibition [7] 3.81%

COc1cccc(C2N(c3ccc(Cl)cc3)C(=O)C3CCCN32)c1 (configuration not stated)
inactive: growth inhibition [1] -5.56% | growth inhibition [2] 1.89% | viability increase [3] 0.15% | viability [4] 97.5% | viability [5] 94.5% | inhibition [6] 1.04% | RAM network inhibition [7] 0%

Cn1c(C(=O)NCCN2CCCCCC2)cc2c(=O)n(C)c3ccccc3c21
inactive: growth inhibition [1] -1.66% | growth inhibition [2] 0.56% | viability increase [3] -5.04% | viability [4] 65.7% | viability [5] 74.9% | inhibition [6] 1.29% | RAM network inhibition [7] 5.21%

COC(=O)CC1=C(C)C(=O)CC2C(C)(C)CCCC12C (configuration not stated)
inactive: growth inhibition [1] 4.86% | growth inhibition [2] -8.22% | viability increase [3] 1.01% | viability [4] 85.6% | viability [5] 94% | inhibition [6] 1.27% | RAM network inhibition [7] 4.48%

Cc1nc2cc(C(=O)O)ccc2n1-c1ccccc1
inactive: growth inhibition [1] -11.5% | growth inhibition [2] -0.12% | viability increase [3] -2.1% | viability [4] 109% | viability [5] 94.8% | inhibition [6] 1.99% | RAM network inhibition [7] 1.31%

CC1(C)CC(=O)C(C=NCCCN2CCOCC2)=C(O)C1
inactive: growth inhibition [1] -0.685% | growth inhibition [2] 0.465% | viability increase [3] -0.36% | viability [4] 97.6% | viability [5] 97% | inhibition [6] -0.16% | RAM network inhibition [7] -0.83%

O=C(O)c1c(F)c(F)c(F)c(F)c1-c1ccc(Cl)cc1
inactive: growth inhibition [1] -20% | growth inhibition [2] -19.6% | viability increase [3] -1.76% | viability [4] 98.9% | viability [5] 98.9% | inhibition [6] -0.105% | RAM network inhibition [7] 5.79%

COc1cccc(-n2c(Cc3cc(=O)[nH]c(=O)[nH]3)nnc2SCc2cccnc2)c1
inactive: growth inhibition [1] -7.23% | growth inhibition [2] -2.88% | viability increase [3] 0.52% | viability [4] 106% | viability [5] 102% | inhibition [6] 0% | RAM network inhibition [7] 0.9%

CN(C)CCCCCNCCCNC(=O)/C=N\O
inactive: growth inhibition [1] -2.17% | growth inhibition [2] 3.62% | viability increase [3] 0.12% | viability [4] 98.3% | viability [5] 103% | inhibition [6] 3.2% | RAM network inhibition [7] 1.4%

COC(=O)c1cc(-c2ccc(Br)cc2)on1
inactive: growth inhibition [1] 1.85% | growth inhibition [2] 1.59% | viability increase [3] -2.76% | viability [4] 102% | viability [5] 96.6% | inhibition [6] 0.09% | RAM network inhibition [7] 1.79%

CCCCNc1nc2c(c(=O)n(C)c(=O)n2C)n1CCC
inactive: growth inhibition [1] -8.32% | growth inhibition [2] -0.415% | viability increase [3] 0.36% | viability [4] 97.1% | viability [5] 96% | inhibition [6] -0.375% | RAM network inhibition [7] 1.74%

CC(CCc1ccccc1)NC(=O)C1CCN(C(=O)c2sccc2-n2cccc2)CC1 (configuration not stated)
inactive: growth inhibition [1] -4.79% | growth inhibition [2] 0.295% | viability increase [3] 2.68% | viability [4] 93.8% | viability [5] 89.3% | inhibition [6] 1.75% | RAM network inhibition [7] 2.14%

Cc1cc(NC(=O)CN2CCCCC2C)nc2c1c(=O)oc1ccccc12 (configuration not stated)
inactive: growth inhibition [1] 4.45% | growth inhibition [2] -0.735% | viability increase [3] -0.4% | viability [4] 102% | viability [5] 95.9% | inhibition [6] 1.36% | RAM network inhibition [7] 0.77%

COc1ccc(C(=O)N2CCN(c3ccc(C)c(C)c3)CC2)cc1OC
inactive: growth inhibition [1] -6.27% | growth inhibition [2] -4.04% | viability increase [3] -0.89% | viability [4] 99.5% | viability [5] 92% | inhibition [6] 0.21% | RAM network inhibition [7] 2.55%

Clc1ccc(Cc2nnc(-c3ccccc3Br)o2)cc1
inactive: growth inhibition [1] 1.55% | growth inhibition [2] -0.37% | viability increase [3] 4.88% | viability [4] 101% | viability [5] 91.3% | inhibition [6] -0.5% | RAM network inhibition [7] 3.39%
